Assay results gathered from unrelated publications.
Each line is one published result; the experiments were not run side by side.
Organism: Staphylococcus aureus
Read-out: microbial growth

CCCCCC(=O)Oc1c(C)c(O)c(C(=O)/C=C/c2ccccc2)c(OC)c1C
MIC (broth dilution; ATCC25923): > 5000 mg/L

CSc1ccc(-c2nc3ccccc3[nH]2)cc1
MIC (broth dilution; ATCC29213 MSSA): 16 mg/L

Cn1c(Nc2ccc(C(F)(F)F)cc2)nc2cc(Oc3ccnc(-c4ncc(C(F)(F)F)[nH]4)c3)ccc21
MIC (NCTC8325): 30 µM

Cc1ccc2nc(-c3ccco3)[nH]c2c1
MIC (broth dilution; ATCC29213 MSSA): 256 mg/L

CN[C@H](CC(C)C)C(=O)N[C@H]1C(=O)N[C@@H](CC(N)=O)C(=O)N[C@H]2C(=O)N[C@H]3C(=O)N[C@H](C(=O)N[C@H](C(=O)O)c4cc(O)cc(O)c4-c4cc3ccc4O)[C@H](O)c3ccc(c(Cl)c3)Oc3cc2cc(c3O[C@@H]2O[C@H](CO)[C@@H](O)[C@H](O)[C@H]2O[C@H]2C[C@](C)(N)[C@H](O)[C@H](C)O2)Oc2ccc(cc2Cl)[C@H]1O
MIC (broth dilution; ATCC43300 MRSA; 18 h): 1 mg/L

CC(C)Oc1c(NC(=O)c2ccc(NC(=O)[C@H](CC(N)=O)NC(=O)c3ccc(-c4nn[nH]c4-c4ccc(C#N)cc4)cc3)cc2)ccc(C(=O)Nc2ccc(C(=O)O)cc2)c1O
MIC (ATCC29213): > 64 mg/L

Cc1ccc2nc(-c3ccc(F)cc3)n(Cc3ccccc3)c2c1
MIC (broth dilution; ATCC29213 MSSA): 64 mg/L

Fc1cc(-c2cccc3ncc(-c4cnn(C5CCNCC5)c4)nc23)cc(F)c1CN1CCOCC1
MIC (NCTC8325): > 30 µM

CC1(C)S[C@@H]2[C@H](NC(=O)[C@H](N)c3ccccc3)C(=O)N2[C@H]1C(=O)O
MIC (broth dilution; 16339): 64 mg/L

O=C1NN=C(N=Cc2ccccc2O)C1=NNn1c(-c2ccccc2)nc2ccccc2c1=O
MIC (broth dilution; 24 h): 111 µM

Cc1ccc2nc(-c3ccc(Cl)c(Cl)c3)n(Cc3ccccc3)c2c1
MIC (broth dilution; ATCC29213 MSSA): 32 mg/L

COc1c(C(=O)Nc2ccc(C(=O)O)cc2)ccc2nc(-c3cc(NC(=O)C(CC(N)=O)NC(=O)c4ccc(NC(=O)c5ccc(C#N)cc5)cc4)cn3C)[nH]c12 (stereo not shown)
MIC (ATCC29213): > 64 mg/L

Cc1cc(C)cc(NC(=O)Nc2ccc(N3CCCCC3)cc2)c1
MIC: > 128 mg/L

CCCCCCC#Cc1cncc(-c2nnc(SCc3ccc(Cl)c(F)c3)n2C)c1
MIC (MRSA; drug-resistant strain): ≥ 20 mg/L

O=C1NC(=S)N/C1=C\c1c2ccccc2c(-c2ccc(N(c3ccccc3)c3ccccc3)cc2)c2ccccc12
MIC (broth dilution; ATCC6538): > 1000 mg/L

C/C=C(\C)c1cc(OC(=O)c2c(O)c(C)c(O)c(Cl)c2/C(C)=C/C)c(C)c(O)c1C(=O)O
MIC (broth dilution; 16339): 64 mg/L

c1ccc2c(-c3cnn4cc(-c5ccc(N6CCNCC6)cc5)cnc34)ccnc2c1
MIC (NCTC8325): > 30 µM

CO[C@H]1/C=C/O[C@@]2(C)Oc3c(C)c(O)c4c(O)c(c(/C=N/N5CCN(C)CC5)c(O)c4c3C2=O)NC(=O)/C(C)=C\C=C\[C@H](C)[C@H](O)[C@@H](C)[C@@H](O)[C@@H](C)[C@H](OC(C)=O)[C@@H]1C
MIC (broth dilution; ATCC29213; 24 h): 0.0078 mg/L

Cc1ccc(C)n1-c1ccc(-c2nnc(-c3cccc([N+](=O)[O-])c3)[nH]2)cc1
MIC (broth dilution; ATCC11632; 18 h): 8 mg/L

O=C1NC(=S)N/C1=C\c1ccc(-c2ccc(N(c3ccccc3)c3ccccc3)cc2)c2ccccc12
MIC (broth dilution; ATCC6538): > 1000 mg/L

O=C(O)c1cn(C2CC2)c2cc(N3CCNCC3)c(F)cc2c1=O
MIC (ATCC43300; drug-resistant strain): 0.31 mg/L

C/C=C(\C)c1cc(O)c(C)c(OC(=O)c2c(C)c(Cl)c(O)c(Cl)c2O)c1
MIC (broth dilution; MRSA): 4 mg/L

Fc1cccc(Cl)c1-c1nc2ccccc2[nH]1
MIC (broth dilution; ATCC29213 MSSA): 64 mg/L

CC1(C(=O)O)CCC(C(=O)Nc2ccc(Nc3ccccc3)cc2)C1(C)C (stereo not shown)
MIC: > 128 mg/L

CO[C@@H](C(N)=O)[C@H](NC(=O)c1ccc(NC(=O)c2ccc(C#N)cc2)cc1)C(=O)Nc1ccc(C(=O)Nc2ccc(C(=O)Nc3ccc(C(=O)O)cc3)c(O)c2OC(C)C)cc1
MIC (ATCC29213): < 0.03 mg/L

CN[C@H](CC(C)C)C(=O)N[C@H]1C(=O)N[C@@H](CC(N)=O)C(=O)N[C@H]2C(=O)N[C@H]3C(=O)N[C@H](C(=O)N[C@H](C(=O)O)c4cc(O)cc(O)c4-c4cc3ccc4O)[C@H](O)c3ccc(c(Cl)c3)Oc3cc2cc(c3O[C@@H]2O[C@H](CO)[C@@H](O)[C@H](O)[C@H]2O[C@H]2C[C@](C)(N)[C@H](O)[C@H](C)O2)Oc2ccc(cc2Cl)[C@H]1O
MIC (broth dilution; ATCC43300): 1.96 mg/L

Cc1cc(Cl)cc2sc(N(CCCn3ccnc3)C(=O)c3ccc[nH]3)nc12
MIC (ATCC25923): 1.3 µM

CN[C@H](CC(C)C)C(=O)N[C@H]1C(=O)N[C@@H](CC(N)=O)C(=O)N[C@H]2C(=O)N[C@H]3C(=O)N[C@H](C(=O)N[C@H](C(=O)O)c4cc(O)cc(O)c4-c4cc3ccc4O)[C@H](O)c3ccc(c(Cl)c3)Oc3cc2cc(c3O[C@@H]2O[C@H](CO)[C@@H](O)[C@H](O)[C@H]2O[C@H]2C[C@](C)(N)[C@H](O)[C@H](C)O2)Oc2ccc(cc2Cl)[C@H]1O
MIC (broth dilution; ATCC29213): 1 mg/L

CN[C@H](CC(C)C)C(=O)N[C@H]1C(=O)N[C@@H](CC(N)=O)C(=O)N[C@H]2C(=O)N[C@H]3C(=O)N[C@H](C(=O)N[C@H](C(=O)O)c4cc(O)cc(O)c4-c4cc3ccc4O)[C@H](O)c3ccc(c(Cl)c3)Oc3cc2cc(c3O[C@@H]2O[C@H](CO)[C@@H](O)[C@H](O)[C@H]2O[C@H]2C[C@](C)(N)[C@H](O)[C@H](C)O2)Oc2ccc(cc2Cl)[C@H]1O
MIC (10): 2.2 mg/L

O=C(CCCCCC[P+](c1ccccc1)(c1ccccc1)c1ccccc1)Nc1cc(O)c(O)c(O)c1.[Br-]
MIC (broth dilution; ATCC43300 MRSA; 18 h): 32 mg/L

C[n+]1c(/C=C/c2c[nH]c3ccccc23)cc(/C=C2\Sc3ccccc3N2CCCN2CCCC2)c2ccccc21.[I-]
MIC (broth dilution; ATCCBAA44): 4 mg/L

C/C=C(\C)c1cc(O)c(C)c(OC(=O)c2c(C)cc(O)c(Cl)c2O)c1
MIC (MRSA): 8 mg/L

CC1=NN(CNc2ccc(C(=O)O)cc2)C(=O)C1=NNn1c(-c2ccccc2)nc2ccccc2c1=O
MIC (broth dilution; 24 h): 50.5 µM

COc1cc2nccc(Oc3ccc(NC(=O)NC4CC4)c(Cl)c3)c2cc1C(N)=O
MIC (NCTC8325): > 30 µM

O=C1NC(=S)S/C1=C\c1ccc(-c2ccc(N(c3ccccc3)c3ccccc3)cc2)cc1
MIC (broth dilution; ATCC6538): 500 mg/L

O=[N+]([O-])c1cnc2ccc(F)cc2c1O
MIC: > 128 mg/L

Cc1ccc(-n2nc(C(C)(C)C)cc2NC(=O)Nc2ccc(OCCN3CCOCC3)c3ccccc23)cc1
MIC (NCTC8325): > 30 µM

CN(C)[C@@H]1C(O)=C(C(N)=O)C(=O)[C@@]2(O)C(O)=C3C(=O)c4c(O)cccc4[C@@](C)(O)[C@H]3C[C@@H]12
MIC (ATCC43300): 2 mg/L

CC[C@H]1OC(=O)[C@H](C)[C@@H](O[C@H]2C[C@@](C)(OC)[C@@H](O)[C@H](C)O2)[C@H](C)[C@@H](O[C@@H]2O[C@H](C)C[C@H](N(C)C)[C@H]2O)[C@](C)(O)C[C@@H](C)C(=O)[C@H](C)[C@@H](O)[C@]1(C)O
MIC (147; clinical isolate): 37.5 µM

O=C(O)CN1C(=O)/C(=C/c2c3ccccc3c(-c3ccc(N(c4ccccc4)c4ccccc4)cc3)c3ccccc23)SC1=S
MIC (broth dilution; ATCC25923): > 1000 mg/L

C[n+]1c(/C=C/c2ccc(O)cc2)cc(/C=C2\Sc3ccccc3N2CCCN2CCCC2)c2ccccc21.[I-]
MIC (broth dilution; ATCCBAA44): 32 mg/L

CC(C)(O/N=C(\C(=O)N[C@@H]1C(=O)N2C(C(=O)[O-])=C(C[n+]3ccccc3)CS[C@H]12)c1csc(N)n1)C(=O)O
MIC (MRSA; 18 h): > 128 mg/L

Fc1ccc(-c2nc3ccccc3[nH]2)cc1
MIC (broth dilution; ATCC29213 MSSA): 256 mg/L

O=C(O)CN1C(=O)/C(=C/c2c3ccccc3c(-c3ccc(N(c4ccccc4)c4ccccc4)cc3)c3ccccc23)NC1=S
MIC (broth dilution; ATCC6538): > 1000 mg/L

CCOC(=O)/C(C#N)=C(\O)c1ccc(NC(=O)c2cccs2)cc1
MIC: > 128 mg/L

NC[C@H]1O[C@H](O[C@H]2[C@H](O)[C@@H](O[C@H]3O[C@H](CO)[C@@H](O)[C@H](N)[C@H]3O)[C@H](N)C[C@@H]2N)[C@H](N)C[C@@H]1O
MIC (129; clinical isolate): > 100 µM

CC(C)Oc1c(NC(=O)c2ccc(NC(=O)[C@H](CC(N)=O)NC(=O)c3ccc(NC(=O)c4ccc(C#N)c(Cl)c4)cc3)cc2)ccc(C(=O)Nc2ccc(C(=O)O)cc2)c1O
MIC (ATCC29213): < 0.03 mg/L

CN(C)c1ccc(-c2nc3ncc(Cl)c(N4CCN(CC(=O)Nc5nccs5)CC4)c3[nH]2)cc1
MIC (NCTC8325): > 30 µM

CN(C)c1ccc(-c2nc3ccccc3[nH]2)cc1
MIC (broth dilution; ATCC29213 MSSA): 64 mg/L

COc1c(C)c(OC(=O)c2ccc(C)cc2)c(C)c(O)c1C(=O)/C=C/c1ccccc1
MIC (broth dilution; ATCC25923): 5000 mg/L

Cn1cnc2c(F)c(Nc3ccc(Br)cc3Cl)c(C(=O)NOCCO)cc21
MIC (NCTC8325): > 30 µM

Cc1ccc(C)n1-c1ccc(-c2n[nH]c(=S)[nH]2)cc1
MIC (broth dilution; ATCC11632; 18 h): 4 mg/L

Cc1cc(C(=O)Nc2ccc(C(=O)N[C@@H](CC(N)=O)C(=O)Nc3ccc(C(=O)Nc4ccc(C(=O)Nc5ccc(C(=O)O)cc5)c(O)c4OC(C)C)cc3)cc2)ccc1C#N
MIC (ATCC29213): 2 mg/L

O=C(O)c1ccc(Nc2ncc3c(n2)-c2ccc(Cl)cc2C(c2c(F)cccc2F)=NC3)cc1
MIC (NCTC8325): > 30 µM

c1ccc2c(-c3nc4ccccc4[nH]3)c3ccccc3cc2c1
MIC (broth dilution; ATCC29213 MSSA): 32 mg/L

Cc1cc2c([nH]c3ccccc32)c2c1C(=O)C=CC2=O
MIC (ATCC29213): 64 mg/L

CC(=O)Nc1ccc(C(=O)Nc2ccc(C(=O)N[C@@H](CC(N)=O)C(=O)Nc3ccc(C(=O)Nc4ccc(C(=O)Nc5ccc(C(=O)O)cc5)c(O)c4OC(C)C)cc3)cc2)cc1
MIC (ATCC29213): 64 mg/L

O=C(O)c1cn(C2CC2)c2cc(N3CCNCC3)c(F)cc2c1=O
MIC: 1.6 mg/L
